Values after ≈ are worked out from the molar mass of the structure shown. Active and inactive are the calls of the source. The calls are words filed in the database; no cut-off is given here.
Experiments:
Staphylococcus aureus [1] = test: Antimicrobial activity against methicillin-resistant Staphylococcus aureus E2125 by Etest; type: functional
How it was run: (§1)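 Etest (manufacturer's method) and population analysis: overnight cultures serially diluted and plated on TSA with increasing oxacillin or BPR, CFU counted after 48 h at 37°C. Colonies from subpopulations growing at high oxacillin or BPR were picked, restreaked on antibiotic-free TSA for three passages, then retested by population analysis.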

Staphylococcus aureus [2] = test: Antimicrobial activity against methicillin-resistant Staphylococcus aureus HPV107 by Etest; type: functional; how it was run: as §1
Staphylococcus aureus [3] = test: Antimicrobial activity against methicillin-resistant Staphylococcus aureus BK2464 by Etest; type: functional; how it was run: as §1
Staphylococcus aureus [4] = test: Antimicrobial activity against methicillin-resistant Staphylococcus aureus HDE288 by Etest; type: functional; how it was run: as §1
Staphylococcus aureus [5] = test: Antimicrobial activity against methicillin-resistant Staphylococcus aureus BK2529 by Etest; type: functional; how it was run: as §1
Staphylococcus aureus [6] = test: Antimicrobial activity against methicillin-resistant Staphylococcus aureus HAR24 by Etest; type: functional; how it was run: as §1
Staphylococcus aureus [7] = test: Antimicrobial activity against methicillin-resistant Staphylococcus aureus HAR22 by Etest; type: functional; how it was run: as §1
Staphylococcus aureus [8] = test: Antimicrobial activity against methicillin-resistant Staphylococcus aureus USA300 by Etest; type: functional; how it was run: as §1
Staphylococcus aureus [9] = test: Antimicrobial activity against methicillin-resistant Staphylococcus aureus COL by Etest; type: functional; how it was run: as §1
Staphylococcus aureus [10] = test: Antimicrobial activity against methicillin-resistant Staphylococcus aureus HU25 by Etest; type: functional; how it was run: as §1
Staphylococcus aureus [11] = test: Antimicrobial activity against methicillin-resistant Staphylococcus aureus E2125 assessed as concentration required for bacterial subpopulation growth; type: functional; how it was run: as §1
Staphylococcus aureus [12] = test: Antimicrobial activity against methicillin-resistant Staphylococcus aureus HPV107 assessed as concentration required for bacterial subpopulation growth; type: functional; how it was run: as §1
Staphylococcus aureus [13] = test: Antimicrobial activity against methicillin-resistant Staphylococcus aureus BK2464 assessed as concentration required for bacterial subpopulation growth; type: functional; how it was run: as §1
Staphylococcus aureus [14] = test: Antimicrobial activity against methicillin-resistant Staphylococcus aureus HDE288 assessed as concentration required for bacterial subpopulation growth; type: functional; how it was run: as §1
Staphylococcus aureus [15] = test: Antimicrobial activity against methicillin-resistant Staphylococcus aureus BK2529 assessed as concentration required for bacterial subpopulation growth; type: functional; how it was run: as §1
Staphylococcus aureus [16] = test: Antimicrobial activity against methicillin-resistant Staphylococcus aureus HAR24 assessed as concentration required for bacterial subpopulation growth; type: functional; how it was run: as §1
Staphylococcus aureus [17] = test: Antimicrobial activity against methicillin-resistant Staphylococcus aureus HAR22 assessed as concentration required for bacterial subpopulation growth; type: functional; how it was run: as §1
Staphylococcus aureus [18] = test: Antimicrobial activity against methicillin-resistant Staphylococcus aureus USA300 assessed as concentration required for bacterial subpopulation growth; type: functional; how it was run: as §1
Staphylococcus aureus [19] = test: Antimicrobial activity against methicillin-resistant Staphylococcus aureus HU25 assessed as concentration required for bacterial subpopulation growth; type: functional; how it was run: as §1
Staphylococcus aureus [20] = test: Antimicrobial activity against methicillin-resistant Staphylococcus aureus E2125 assessed as concentration required for minimum inhibition of oxacillin-resistant subpopulation growth by Etest; type: functional; how it was run: as §1
Staphylococcus aureus [21] = test: Antimicrobial activity against methicillin-resistant Staphylococcus aureus HPV107 assessed as concentration required for minimum inhibition of oxacillin-resistant subpopulation growth by Etest; type: functional; how it was run: as §1
Staphylococcus aureus [22] = test: Antimicrobial activity against methicillin-resistant Staphylococcus aureus BK2464 assessed as concentration required for minimum inhibition of oxacillin-resistant subpopulation growth by Etest; type: functional; how it was run: as §1
Staphylococcus aureus [23] = test: Antimicrobial activity against methicillin-resistant Staphylococcus aureus HDE288 assessed as concentration required for minimum inhibition of oxacillin-resistant subpopulation growth by Etest; type: functional; how it was run: as §1
Staphylococcus aureus [24] = test: Antimicrobial activity against methicillin-resistant Staphylococcus aureus BK2529 assessed as concentration required for minimum inhibition of oxacillin-resistant subpopulation growth by Etest; type: functional; how it was run: as §1
Staphylococcus aureus [25] = test: Antimicrobial activity against methicillin-resistant Staphylococcus aureus HAR24 assessed as concentration required for minimum inhibition of oxacillin-resistant subpopulation growth by Etest; type: functional; how it was run: as §1
Staphylococcus aureus [26] = test: Antimicrobial activity against methicillin-resistant Staphylococcus aureus HAR22 assessed as concentration required for minimum inhibition of oxacillin-resistant subpopulation growth by Etest; type: functional; how it was run: as §1
Staphylococcus aureus [27] = test: Antimicrobial activity against methicillin-resistant Staphylococcus aureus USA300 assessed as concentration required for minimum inhibition of oxacillin-resistant subpopulation growth by Etest; type: functional; how it was run: as §1
Staphylococcus aureus [28] = test: Antimicrobial activity against vancomycin-intermediate Staphylococcus aureus Mu50 by Etest; type: functional
How it was run: (§2)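 Etest and population analysis: overnight cultures plated on TSA with increasing vancomycin, oxacillin or BPR, CFU counted after 48 h at 37°C. For VRSA strains, vancomycin plates also run with constant 1 µg/ml BPR. Vancomycin Etest read after overnight 37°C incubation on TSA with or without 1 µg/ml BPR.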

Staphylococcus aureus [29] = test: Antimicrobial activity against vancomycin-intermediate Staphylococcus aureus JH9 obtained from bacteremic patient by Etest; type: functional; how it was run: as §2
Staphylococcus aureus [30] = test: Antimicrobial activity against vancomycin-resistant Staphylococcus aureus VRS1 by Etest; type: functional; how it was run: as §2
Staphylococcus aureus [31] = test: Antimicrobial activity against oxacillin-resistant Staphylococcus aureus COLVA harboring Tn1546 transposon by Etest; type: functional; how it was run: as §2
Staphylococcus aureus [32] = test: Antimicrobial activity against methicillin-resistant Staphylococcus aureus COL assessed as reduction in viable bacterial titer after 24 hrs in presence of 10 times compound MIC; type: functional
Staphylococcus aureus [33] = test: Bactericidal activity against methicillin-resistant Staphylococcus aureus COL assessed as reduction in viable bacterial titer after 24 hrs at 10 times MIC; type: functional, organism-based
How it was run: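 Time-kill: exponentially growing COL cultures (OD620 0.2, about 10^8 CFU/ml at zero time) given 10× MIC of drug under aerobic conditions. Untreated control. Aliquots taken at intervals, serially diluted, plated on TSA, colonies counted after 48 h at 37°C.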

MecA = target: T1, MecA (Staphylococcus aureus, UniProt Q7DHH4); test: Inhibition of methicillin-resistant Staphylococcus aureus COL PBP2a by competitive assay; design: species or system Staphylococcus aureus subsp. aureus COL
T1 sequence (Q7DHH4 whole entry): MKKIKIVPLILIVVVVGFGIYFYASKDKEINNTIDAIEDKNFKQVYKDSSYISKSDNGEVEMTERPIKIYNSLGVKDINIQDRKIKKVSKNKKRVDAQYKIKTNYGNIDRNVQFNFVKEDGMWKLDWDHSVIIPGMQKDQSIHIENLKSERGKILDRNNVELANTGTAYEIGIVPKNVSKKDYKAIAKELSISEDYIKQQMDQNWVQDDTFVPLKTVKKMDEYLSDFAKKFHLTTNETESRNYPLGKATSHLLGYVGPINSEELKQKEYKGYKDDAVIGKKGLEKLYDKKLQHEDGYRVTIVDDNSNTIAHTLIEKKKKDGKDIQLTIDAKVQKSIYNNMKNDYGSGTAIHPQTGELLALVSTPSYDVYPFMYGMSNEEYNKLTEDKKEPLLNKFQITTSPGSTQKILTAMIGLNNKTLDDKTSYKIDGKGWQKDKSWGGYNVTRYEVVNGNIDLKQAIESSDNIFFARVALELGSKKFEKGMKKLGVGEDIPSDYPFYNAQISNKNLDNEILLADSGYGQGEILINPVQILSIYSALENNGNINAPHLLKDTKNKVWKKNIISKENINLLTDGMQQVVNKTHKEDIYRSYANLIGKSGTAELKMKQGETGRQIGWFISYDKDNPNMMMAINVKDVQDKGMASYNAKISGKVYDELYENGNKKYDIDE
How it was run: (§3)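 Purified soluble PBP 2A (mecA expressed in E. coli, 97% pure) at 0.8 µM, preincubated with drug 30 min at 30°C. Then 20 µM Bocillin FL added for 10 min at 37°C, quenched with SDS-PAGE buffer and boiled. Drug range 0.5–20 µM; for IC50, BPR 0.5–200 µM or oxacillin 5–6,000 µM. Curve fitting.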

[34] = target: T2, MecA (Staphylococcus aureus) (UniProt Q7DHH4); test: Inhibition of methicillin-resistant Staphylococcus aureus 67-O PBP2a by competitive assay
T2 sequence (whole entry): T1 sequence (Q7DHH4 whole entry)

[35] = target: T2, MecA (Staphylococcus aureus); test: Inhibition of methicillin-resistant Staphylococcus aureus COL PBP2a at 10 uM by competitive assay; settings: Staphylococcus aureus subsp. aureus COL; how it was run: as §3
[36] = target: T2, MecA (Staphylococcus aureus); test: Displacement of benzyl-[14C]penicillin from Staphylococcus aureus PBP2a RU130 mutant at 2500 ug/ml by in vitro competitive assay; settings: Staphylococcus aureus subsp. aureus COL
How it was run: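 Membranes from PBP 2 insertional mutant RU130 (Tn551 in transpeptidase domain), late exponential phase, 150 µg protein, preincubated with increasing oxacillin or BPR 10 min at 30°C. Then labelled with 20 µg/ml benzyl[14C]penicillin 10 min at 37°C and stopped with excess unlabelled penicillin in SDS. SDS-PAGE with phosphor screen exposure for 2 weeks.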

**Q.** What does the source list for `Cc1onc(-c2ccccc2)c1C(=O)N[C@@H]1C(=O)N2[C@@H]1SC(C)(C)[C@@H]2C(=O)O` [OXACILLIN]?
**A.** MIC (Staphylococcus aureus [1]): 6 µg/mL (≈ 14.9 µM); MIC (Staphylococcus aureus [2]): 0.8 µg/mL (≈ 1.99 µM); MIC (Staphylococcus aureus [3]): 12.5 µg/mL (≈ 31.1 µM); MIC (Staphylococcus aureus [4]): 0.8 µg/mL (≈ 1.99 µM); MIC (Staphylococcus aureus [5]): 1.5 µg/mL (≈ 3.74 µM); MIC (Staphylococcus aureus [6]): 100 µg/mL (≈ 249 µM); MIC (Staphylococcus aureus [7]): 100 µg/mL (≈ 249 µM); MIC (Staphylococcus aureus [8]): 0.8 µg/mL (≈ 1.99 µM); MIC (Staphylococcus aureus [9]): > 800 µg/mL; MIC (Staphylococcus aureus [10]): 400 µg/mL (≈ 996 µM); Activity (Staphylococcus aureus [11]): 400 µg/mL; Activity (Staphylococcus aureus [12]): 400 µg/mL; Activity (Staphylococcus aureus [13]): 400 µg/mL; Activity (Staphylococcus aureus [14]): 400 µg/mL; Activity (Staphylococcus aureus [15]): 400 µg/mL; Activity (Staphylococcus aureus [16]): 800 µg/mL; Activity (Staphylococcus aureus [17]): 400 µg/mL; Activity (Staphylococcus aureus [18]): 800 µg/mL; Activity (Staphylococcus aureus [19]): 800 µg/mL; Activity (Staphylococcus aureus [20]): 400 µg/mL; Activity (Staphylococcus aureus [21]): 100 µg/mL; Activity (Staphylococcus aureus [22]): 200 µg/mL; Activity (Staphylococcus aureus [23]): 200 µg/mL; Activity (Staphylococcus aureus [24]): 200 µg/mL; Activity (Staphylococcus aureus [25]): 800 µg/mL; Activity (Staphylococcus aureus [26]): 800 µg/mL; Activity (Staphylococcus aureus [27]): 400 µg/mL; MIC (Staphylococcus aureus [28]): > 800 µg/mL; MIC (Staphylococcus aureus [29]): 3 µg/mL (≈ 7.47 µM); MIC (Staphylococcus aureus [30]): > 800 µg/mL; MIC (Staphylococcus aureus [31]): 800 µg/mL (≈ 1990 µM); fold reduction in CFU (Staphylococcus aureus [32]): 1000 fold; Activity (Staphylococcus aureus [33]): inactive; IC50 (MecA): 710 µM; Activity [34]: 300 µg/mL; inhibition [35]: 5%; Activity [36]: Active

**Q.** Which MIC (Staphylococcus aureus [28]) does the source give for `CN[C@H](CC(C)C)C(=O)N[C@H]1C(=O)N[C@@H](CC(N)=O)C(=O)N[C@H]2C(=O)N[C@H]3C(=O)N[C@H](C(=O)N[C@H](C(=O)O)c4cc(O)cc(O)c4-c4cc3ccc4O)[C@H](O)c3ccc(c(Cl)c3)Oc3cc2cc(c3O[C@@H]2O[C@H](CO)[C@@H](O)[C@H](O)[C@H]2O[C@H]2C[C@](C)(N)[C@H](O)[C@H](C)O2)Oc2ccc(cc2Cl)[C@H]1O` [VANCOMYCIN] here?
**A.** Its MIC is 6 µg/mL (≈ 4.14 µM).

**Q.** What about the MIC (Staphylococcus aureus [29]) of the same compound?
**A.** The MIC was 6 µg/mL (≈ 4.14 µM).

**Q.** What about the MIC (Staphylococcus aureus [30]) of the same compound?
**A.** Its MIC is over 800 µg/mL.

**Q.** And the MIC (Staphylococcus aureus [31])?
**A.** The MIC was 800 µg/mL (≈ 552 µM).

Source: ChEMBL document CHEMBL1275462 (Antimicrob Agents Chemother, 2008)
